# Calls of active or inactive are those of the source. The rule behind the calls is not given here.
# How the values were obtained:
# [1] = Induction of preadipocyte differentiation into matured adipocyte in mouse ST-13 cells at 20 uM incubated for 2 to 8 days followed by compound wash out measured on day 12 by oil red O staining based phase contrast microscopy relative to control; type: functional
# In short: (§1)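 Mouse ST-13 preadipocytes were seeded on day 1 at 1 × 10^4 cells/mL in DME/F-12 with 10% FBS and penicillin/streptomycin, at 37 °C under 5% CO2. Medium containing compound, or 20 nM rosiglitazone as positive control, was renewed on days 2, 5 and 8. On day 12 cells were formalin-fixed, rinsed in 60% 2-propanol, stained with 0.24% Oil Red O and imaged by phase-contrast microscopy at 100×.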
# [2] = Induction of preadipocyte differentiation into matured adipocyte in mouse ST-13 cells at 40 uM incubated for 2 to 8 days followed by compound wash out measured on day 12 by oil red O staining based phase contrast microscopy relative to control; type: functional; in short: as §1
# Escherichia coli = assay: Antibacterial activity against Escherichia coli at 25 ug/ml; type: functional, organism-based
# Micrococcus luteus = assay: Antibacterial activity against Micrococcus luteus at 25 ug/ml; type: functional, organism-based
# Candida albicans = assay: […] activity against Candida albicans at 25 ug/ml; type: functional, organism-based
smiles,measurement,setting,value
CCCCC(=O)[C@H](C)/C=C(\C)[C@H](O)[C@H](C)/C=C/C=C/CC[C@@H](O)CC1=C(C)C(=O)C(C)(O)O1 (stereo partly specified),Activity,[1],45%
same,Activity,[2],73%
same,Activity,Escherichia coli,inactive
same,Activity,Micrococcus luteus,inactive
same,Activity,Candida albicans,inactive
CCCCC(=O)O[C@H](C)/C=C(\C)[C@H](O)[C@H](C)/C=C/C=C/CC[C@@H](O)CC1=C(C)C(=O)C(C)(O)O1 (stereo partly specified),Activity,[1],22%
same,Activity,[2],33%
same,Activity,Escherichia coli,inactive
same,Activity,Micrococcus luteus,inactive
same,Activity,Candida albicans,inactive
CC1=C(C[C@H](O)CC/C=C/C=C/[C@@H](C)[C@@H](O)/C(C)=C/[C@@H](C)O)OC(C)(O)C1=O (stereo partly specified),Activity,[1],9%

# Reference: ChEMBL document CHEMBL4145633, “Linfuranones B and C, Furanone-Containing Polyketides from a Plant-Associated Sphaerimonospora mesophila” (2018)
